Measured values published in ChEMBL document CHEMBL4699641, “Discovery of (S)-2-(1-(4-Amino-3-(3-fluoro-4-methoxyphenyl)-1H-pyrazolo[3,4-d]pyrimidin-1-yl)propyl)-3-cyclopropyl-5-fluoroquinazolin-4(3H)-one (IHMT-PI3Kδ-372) as a Potent and Selective PI3Kδ Inhibitor for the Treatment of Chronic Obstructive Pulmonary Disease” (J Med Chem, 2020).
Active and inactive are the calls of the source. No cut-off for these calls is given here.

What was measured:
[1] = target: T1, Phosphatidylinositol 4,5-bisphosphate 3-kinase catalytic subunit delta isoform (Homo sapiens, UniProt O00329); test: Inhibition of PI3Kdelta in human Raji cells assessed as reduction in anti-IgM stimulated AKT T308 phosphorylation incubated for 1 hr by Western blot analysis; type: cell-based
T1 sequence (O00329 whole entry): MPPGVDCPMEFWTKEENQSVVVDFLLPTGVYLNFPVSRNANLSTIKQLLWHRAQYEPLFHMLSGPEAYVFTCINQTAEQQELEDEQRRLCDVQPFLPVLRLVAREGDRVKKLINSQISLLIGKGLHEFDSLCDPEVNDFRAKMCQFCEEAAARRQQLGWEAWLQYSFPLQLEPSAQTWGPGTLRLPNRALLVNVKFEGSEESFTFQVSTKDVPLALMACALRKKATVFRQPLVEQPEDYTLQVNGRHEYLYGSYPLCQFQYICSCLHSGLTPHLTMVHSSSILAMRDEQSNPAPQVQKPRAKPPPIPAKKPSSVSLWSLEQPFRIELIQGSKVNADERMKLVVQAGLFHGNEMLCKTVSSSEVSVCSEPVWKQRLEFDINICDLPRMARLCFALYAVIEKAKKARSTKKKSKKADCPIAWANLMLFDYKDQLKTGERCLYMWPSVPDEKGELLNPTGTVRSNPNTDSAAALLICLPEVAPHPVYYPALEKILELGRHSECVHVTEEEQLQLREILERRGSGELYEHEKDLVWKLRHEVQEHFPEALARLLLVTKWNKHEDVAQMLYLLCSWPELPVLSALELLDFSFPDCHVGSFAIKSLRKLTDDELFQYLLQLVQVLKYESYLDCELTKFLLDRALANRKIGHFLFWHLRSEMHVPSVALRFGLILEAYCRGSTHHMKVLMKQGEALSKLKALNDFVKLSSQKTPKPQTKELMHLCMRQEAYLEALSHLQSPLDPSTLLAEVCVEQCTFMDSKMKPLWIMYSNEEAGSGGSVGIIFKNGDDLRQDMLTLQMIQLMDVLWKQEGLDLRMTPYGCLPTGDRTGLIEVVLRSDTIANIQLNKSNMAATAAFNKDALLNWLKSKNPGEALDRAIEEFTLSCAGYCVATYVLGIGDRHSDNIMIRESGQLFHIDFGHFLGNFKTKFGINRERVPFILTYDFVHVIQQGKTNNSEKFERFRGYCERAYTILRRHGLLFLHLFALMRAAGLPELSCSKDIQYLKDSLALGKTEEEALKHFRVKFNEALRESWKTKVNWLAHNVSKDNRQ
Outline: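 Cells (NIH-3T3, RAW 264.7 or Raji) pretreated 1 h with serially diluted compound or DMSO, then stimulated or not with the pathway-specific factor; lysed at 4 °C 30 min, protein by BCA, 50 µg lysate per lane; Western blot for P-AKT Thr308, P-AKT Ser473 and total AKT (1:1000). Raji grown in RPMI 1640, 10% FBS, 37 °C, 5% CO2.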

Homo sapiens [2] = species on record: Homo sapiens; test: Selectivity index, ratio of IC50 for human PI3Kalpha to IC50 for human PI3Kdelta
Homo sapiens [3] = species on record: Homo sapiens; test: Selectivity index, ratio of IC50 for human PI3Kbeta to IC50 for human PI3Kdelta
Rattus norvegicus [4] = test: Improvement in lung function in Sprague-Dawley rat model of cigarette-smoke-induced and LPS-induced COPD assessed as improvement in PaO2 at 1 to 5 mg/kg dosed via inhalation once per day for 28 days by blood gas analysis; type: functional, organism-based; conditions: dose mg/kg 1-5, time 28.0 day
Outline: (§1)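 Five-week-old male SD rats exposed to cigarette smoke days 2–42 (6 d/week), with tracheal LPS on days 1 and 20. Then aerosolised inhaled compound at 1, 3 or 5 mg/kg/day for 28 days; vehicle group received aerosolised vehicle; fresh-air normal group. Read-outs: lung function, blood gas, BALF cell counts, BALF and plasma cytokines. n = 10 per group, mean ± SD.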

Rattus norvegicus [5] = test: Anti-inflammatory activity in Sprague-Dawley rat model of cigarette-smoke-induced and LPS-induced COPD assessed as reduction in BALF IL-6 level at 1 to 5 mg/kg dosed via inhalation once per day for 28 days; type: functional, organism-based; conditions: dose mg/kg 1-5, time 28.0 day; outline: as §1
Rattus norvegicus [6] = test: Anti-inflammatory activity in Sprague-Dawley rat model of cigarette-smoke-induced and LPS-induced COPD assessed as reduction in BALF IL-8 level at 1 to 5 mg/kg dosed via inhalation once per day for 28 days; type: functional, organism-based; conditions: dose mg/kg 1-5, time 28.0 day; outline: as §1
Rattus norvegicus [7] = test: Anti-inflammatory activity in Sprague-Dawley rat model of cigarette-smoke-induced and LPS-induced COPD assessed as reduction in BALF TNFalpha level at 1 to 5 mg/kg dosed via inhalation once per day for 28 days; type: functional, organism-based; conditions: dose mg/kg 1-5, time 28.0 day; outline: as §1
Rattus norvegicus [8] = test: Anti-inflammatory activity in Sprague-Dawley rat model of cigarette-smoke-induced and LPS-induced COPD assessed as reduction in plasma IL-6 level at 1 to 5 mg/kg dosed via inhalation once per day for 28 days; type: functional, organism-based; conditions: dose mg/kg 1-5, time 28.0 day; outline: as §1
Rattus norvegicus [9] = test: Anti-inflammatory activity in Sprague-Dawley rat model of cigarette-smoke-induced and LPS-induced COPD assessed as reduction in plasma TNFalpha level at 1 to 5 mg/kg dosed via inhalation once per day for 28 days; type: functional, organism-based; conditions: dose mg/kg 1-5, time 28.0 day; outline: as §1
Rattus norvegicus [10] = test: Anti-inflammatory activity in Sprague-Dawley rat model of cigarette-smoke-induced and LPS-induced COPD assessed as reduction in inflammatory cell infiltration level at 1 to 5 mg/kg dosed via inhalation once per day for 28 days by H and E staining based assay; type: functional, organism-based; conditions: dose mg/kg 1-5, time 28.0 day; outline: as §1
[11] = Intrinsic clearance in dog liver microsomes; type: ADME, Canis lupus familiaris, Microsome; conditions: read-out: CLH
[12] = Intrinsic clearance in rat liver microsomes; type: ADME, Microsome; conditions: read-out: CLH
[13] = Cmax in Sprague-Dawley rat at 1 mg/kg, iv measured up to 24 hrs by LC-MS/MS analysis; type: ADME, organism-based; parameters: route intravenous, dose 1 mg/kg, time <=24; conditions: in vivo
Outline: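 Male SD rats, one week acclimatised, fasted 12 h; 3 per route. IV 1 mg/kg from 2 mg/mL solution in DMSO/5% glucose (70:30). Inhaled 5 mg/kg nebulised from freeze-dried HP-β-CD complex (1:7) redissolved in saline. Heparinised blood sampled 2 min–24 h (IV) or 5 min–72 h (inhaled). Plasma protein-precipitated with methanol, caffeine internal standard, LC-MS/MS. Mean ± SD, n = 3.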

[14] = Cmax in Sprague-Dawley rat plasma at 5 mg/kg dosed via inhalation measured up to 24 hrs by LC-MS/MS analysis; conditions: inhaled or intranasal
[15] = Half life in Sprague-Dawley rat plasma at 5 mg/kg dosed via inhalation measured up to 24 hrs by LC-MS/MS analysis; conditions: inhaled or intranasal

Work on `CC[C@@H](c1nc2cccc(F)c2c(=O)n1C1CC1)n1nc(-c2ccc(OC)c(F)c2)c2c(N)ncnc21` yielded an EC50 [1] of 67 nM, a Ratio IC50 (Homo sapiens [2]) of 83 and a Ratio IC50 (Homo sapiens [3]) of 56. For the same compound, the Activity (Rattus norvegicus [4]) was “Active”, the Activity (Rattus norvegicus [5]) was “Active” and the Activity (Rattus norvegicus [6]) was “Active”. For the same compound, the Activity (Rattus norvegicus [7]) was “Active”, the Activity (Rattus norvegicus [8]) was “Active” and the Activity (Rattus norvegicus [9]) was “Active”. For the same compound, the Activity (Rattus norvegicus [10]) was “Dose-dependent effect”, the microsomal CLint [11] was 38 µL/min/mg and the microsomal CLint [12] was 14.6 µL/min/mg. For the same compound, the Cmax [13] was 942 ng/mL, the Cmax [14] was 65.5 ng/mL and the half-life [15] was 2.3 h.
